ChEMBL document CHEMBL4184260, “Fluorous-tag assisted synthesis of a glycosaminoglycan mimetic tetrasaccharide as a high-affinity FGF-2 and midkine ligand” (Bioorg Med Chem, 2018)
pIC50: −log10 of the molar value.

What was measured:
[1] = target: Fibroblast growth factor 2 (Homo sapiens, UniProt P09038); assay: Inhibition of fluorescein labelled heparin-like hexasaccharide probe binding to recombinant human FGF-2 after 5 mins by fluorescence polarization assay
Midkine = target: T1, Midkine (Homo sapiens, UniProt P21741); assay: Inhibition of fluorescein labelled heparin-like hexasaccharide probe binding to recombinant human midkine after 5 mins by fluorescence polarization assay
T1 sequence (P21741 whole entry): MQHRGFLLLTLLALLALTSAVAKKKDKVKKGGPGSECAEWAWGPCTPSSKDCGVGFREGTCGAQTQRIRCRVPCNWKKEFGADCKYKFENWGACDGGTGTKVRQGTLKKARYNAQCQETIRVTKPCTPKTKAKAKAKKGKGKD
Outline: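 Recombinant human midkine at 63 nM final with 10 nM fluorescein-labelled heparin-like hexasaccharide probe in PBS (10 mM, pH 7.4) plus 0.5% BSA. […] Shaken 5 min in the dark; polarization read at ex 485 / em 535 nm. Triplicate wells averaged, one-site competition fit for IC50. At least three independent experiments.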

[2] = Solubility of the compound in PBS buffer at 100 uM at pH 7.4 in presence of 1% DMSO; type: physicochemical; conditions: pH 7.4, 100 µM

Chain of Fibroblast growth factor 2 (P09038 143-288 limits assumed): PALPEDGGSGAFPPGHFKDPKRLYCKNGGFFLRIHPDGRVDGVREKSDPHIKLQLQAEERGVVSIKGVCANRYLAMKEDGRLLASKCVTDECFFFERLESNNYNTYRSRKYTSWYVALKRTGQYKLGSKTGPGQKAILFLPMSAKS

## COc1ccc(O[C@@H]2O[C@H](C(=O)OCc3ccccc3)[C@@H](O[C@@H]3O[C@H](COS(=O)(=O)O)[C@@H](OS(=O)(=O)O)[C@H](O[C@@H]4O[C@H](C(=O)OCc5ccccc5)[C@@H](O[C@@H]5O[C@H](COS(=O)(=O)O)[C@@H](OS(=O)(=O)O)[C@H](OC(=O)CCC(C)=O)[C@H]5NC(=O)C(F)(F)F)[C@H](OCc5ccccc5)[C@H]4OC(=O)c4ccccc4)[C@H]3NC(=O)C(F)(F)F)[C@H](OCc3ccccc3)[C@H]2OC(=O)c2ccccc2)cc1
[1]
  pIC50: 4.38
Midkine
  pIC50: 5.89

## COc1ccc(O[C@@H]2O[C@H](COC(=O)CCC(F)(F)C(F)(F)C(F)(F)C(F)(F)C(F)(F)C(F)(F)C(F)(F)C(F)(F)F)[C@@H](O[C@@H]3O[C@H](CO[SH+]([O-])(O)O)[C@@H](O[SH+]([O-])(O)O)[C@H](O[C@@H]4O[C@H](COC(=O)C(C)(C)C)[C@@H](O[C@@H]5O[C@H](CO[SH+]([O-])(O)O)[C@@H](O[SH+]([O-])(O)O)[C@H](OC(=O)CCC(C)=O)[C@H]5N5C(=O)c6ccccc6C5=O)[C@H](OCc5ccccc5)[C@H]4OC(=O)c4ccccc4)[C@H]3N3C(=O)c4ccccc4C3=O)[C@H](OCc3ccccc3)[C@H]2OC(=O)c2ccccc2)cc1
[2]
  solubility: Soluble

## COc1ccc(O[C@@H]2O[C@H](C(=O)O)[C@@H](O[C@@H]3O[C@H](COS(=O)(=O)O)[C@@H](OS(=O)(=O)O)[C@H](O[C@@H]4O[C@H](C(=O)O)[C@@H](O[C@@H]5O[C@H](COS(=O)(=O)O)[C@@H](OS(=O)(=O)O)[C@H](O)[C@H]5NC(C)=O)[C@H](O)[C@H]4O)[C@H]3NC(C)=O)[C@H](O)[C@H]2O)cc1
[1]
  pIC50: 3.57
Midkine
  pIC50: 3.60
